Compound activity (PubChem)
LYP act = LYP (human) phosphatase activation; recombinant LYP, DiFMUP fluorescence; 0 = plate median, 100 = signal doubled; hit rate 0.11% among 96,000; Q9Y2R2; activation, % at 2 µM;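 active = activation at 2 µM above a set limit, the mean plus 5 SD, cut at about 37% in these data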
Rev-RRE block = HIV Rev-RRE protein-RNA interaction inhibition; P05866; Rev peptide-RRE RNA binding, FRET; inhibition, % at 8 µM; hit rate 0.79% among 97,000; AID 704;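 active = inhibition above the screen-wide mean plus 3 SD, cut at about 35% in these data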
Target sequence (P05866 whole entry, looked up): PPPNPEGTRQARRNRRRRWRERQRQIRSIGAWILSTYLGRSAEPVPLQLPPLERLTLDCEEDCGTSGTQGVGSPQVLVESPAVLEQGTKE
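Probe or stimulus: fluorescein-Rev peptide as binding partner; assay system: Cy5-tagged RRE RNA duplex with fluorescein-tagged Rev peptide; timing: 5 min compound–RNA preincubation, then 15 min with peptide, 25 °C; medium: HEPES pH 7.5 buffer with KCl, MgCl2, NaCl and EDTA; signal: fluorescein-to-Cy5 FRET, 480 nm excitation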
LYP inh 2 = LYP (human) phosphatase inhibition. recombinant LYP catalytic domain, DiFMUP fluorescence. inhibition, % at 2 µM. hit rate 0.21% among 96,000. AID 640;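 active = inhibition at 2 µM at or above a set limit, the screen mean plus 3 SD, cut at about 24% in these data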
Plk1 PBD FP = Plk1 (human) PBD binding inhibition. inhibition, %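 (tested at about 20 µM)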. P53350. AID 693. hit rate 0.13% among 97,000. Plk1 PBD phosphopeptide binding, fluorescence polarization; in the data active = inhibition above about 34%, passing the limit was not always enough
PLK1 kinase inh = blocks human PLK1 kinase activity; P53350; recombinant PLK1 kinase, TR-FRET peptide phosphorylation; inhibition, % at 10 µM; hit rate 0.53% among 97,000;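 active = inhibition of 50% or more in the single-concentration screen; inactive = inhibition below 50%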
EphB4 antag = antagonists of human EphB4-ephrin-B2 interaction. P54760. EphB4 LBD / TNYL-RAW-Alexa532 peptide, fluorescence polarization. inhibition, % at 7 µM. hit rate 0.15% among 97,000;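 active = inhibition above the screen-wide mean inhibition plus 3 SD, cut at about 15% in these data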
A number is an active result; . = inactive; / = no result shown; [ ] = another dose, or the depositor's remark. Hits are enriched below; roughly 1.8% of the tested compounds scored in any of these assays.

SMILES | LYP act | Rev-RRE block | LYP inh 2 | Plk1 PBD FP | PLK1 kinase inh | EphB4 antag
N#CCSc1nnc(COc2ccc3ccccc3c2)o1 | . | . | . | . | . | .
CCc1ccc(/C=C2\CN(CC)Cc3c2nc2ccccc2c3C(=O)O)cc1 | . | 40 | . | . | . | .
CCNc1nc(Oc2ccccc2)nc(OC(C)C(=O)OCC)n1 (stereo not drawn) | . | . | . | . | . | .
O=C1NC(=S)N/C1=C/c1cccc([N+](=O)[O-])c1O | . | 69 | . | . | . | .
COCCNC(=O)c1cn(C)c2ccc(S(=O)(=O)N(C)C3CCCCC3)cc2c1=O | / | . | / | . | 62 | .
CC(=O)N1C(=O)C(=C2C=C(C)OC(C)=C2)c2ccccc21 | . | 110[fluorescence artefact?] | . | . | . | .
CCOc1ccc(C2C(C(=O)C3CC3)N3C=C(C#N)C=CC3C2(C#N)C#N)cc1 (stereo not drawn) | . | 48 | . | . | . | .
Clc1cc(NCc2cccs2)ccc1N1CCOCC1 | . | . | . | . | . | .
CC1CCCC/C1=N\NS(=O)(=O)c1ccc(Br)cc1 (stereo not drawn) | . | . | . | . | . | .
CN=C(NC#N)SCC(=O)c1ccc(Cl)cc1Cl | . | . | . | . | 62 | .
CCCCNC(=O)CN1C(=O)NC2(CCCc3ccccc32)C1=O (stereo not drawn) | . | . | . | . | . | .
Cc1cc(=O)n(CCO)c(O)c1C#N | . | . | . | . | . | .
COc1ccc(C2C(=O)N(C3CCCCC3)CC(=O)N2C2CCCCC2)cc1 (stereo not drawn) | . | . | 25 | . | . | .
CCn1c(CSc2nccn2C)nc2cc(C(=O)O)ccc21 | . | . | . | . | . | 15
CCOC(=O)c1c(NC(=S)Nc2ccccc2)sc2c1CCN(CC)C2 | . | 121[fluorescence artefact?] | . | . | . | .
CSc1nsc(/C=C/Nc2ccc(C)cc2)c1C#N | . | 58 | . | . | . | .
COc1ccc(-c2nc(CN3CCC(C(=O)N4CCc5ccccc54)CC3)c(C)o2)cc1OC | / | . | / | . | 61 | .
Cc1ccccc1-n1c(Cn2c(=O)sc3ccccc32)nnc1SCC(=O)NCC1CCCO1 (stereo not drawn) | . | . | . | . | . | .
CN1CCN(CCCNC(=O)c2cn(C)c3ccc(S(=O)(=O)N(C)C)cc3c2=O)CC1 | . | . | . | . | . | .
CCOC(=O)C1CCN(c2ncnc3c2cnn3-c2ccccc2)CC1 | . | . | . | . | . | .
Cc1cc(C(=O)Nc2sc(C)c(C)c2C#N)no1 | . | . | . | . | . | .
O=C(CSc1nc(-c2ccccc2)cc(=O)[nH]1)Nc1ccccn1 | . | . | . | . | . | .
O=C(COC(=O)c1cccnc1)Nc1ccccc1 | . | . | . | . | . | .
CCN(CC)C(=O)c1c2c(nc3ccccc13)-c1ccccc1CC2 | . | . | . | . | . | .
COc1ccccc1C1C=C(c2ccc(Cl)cc2)Nc2nc(N3C(=O)CCC3=O)nn21 (stereo not drawn) | . | . | . | . | . | .
SMILES | LYP act | Rev-RRE block | LYP inh 2 | Plk1 PBD FP | PLK1 kinase inh | EphB4 antag
COc1ccc(C2C=C(c3ccc(Br)cc3)Nc3nc(N4C(=O)CCC4=O)nn32)cc1 (stereo not drawn) | . | 113[fluorescence artefact?] | . | . | . | .
COc1cc2cc3c(N)c(C(=O)Nc4sc(C)c(C)c4C#N)sc3nc2cc1OC | . | 100[fluorescence artefact?] | . | . | . | .
Cc1ccc(-c2nc(CS(=O)CC(=O)NCCN3CCCC3)c(C)o2)cc1 (stereo not drawn) | / | . | / | . | 63 | .
CCOC(=O)C1CCN(C(=O)c2cccnc2Cl)CC1 | . | . | . | . | . | .
Cc1ccccc1-c1nc(CS(=O)CC(=O)NCCN2CCOCC2)c(C)o1 (stereo not drawn) | . | . | . | . | . | .
Cc1ccc(C2C(=O)N(C3CCCC3)CC(=O)N2C2CCCCC2)cc1 (stereo not drawn) | . | . | . | . | . | .
CCc1cc2c(=O)[nH]cnc2s1 | . | . | . | . | . | .
COc1ccccc1C1C=C(c2ccc(Cl)cc2)Nc2nc(NS(C)(=O)=O)nn21 (stereo not drawn) | . | . | . | . | . | .
